Published values collected from several papers.
Technique: competition with immobilised ligand
JAK2 JH1: Tyrosine-protein kinase JAK2, JH1 (JAK2, Homo sapiens, UniProt O60674)
JAK2: Tyrosine-protein kinase JAK2 (JAK2, Homo sapiens, UniProt O60674)

SMILES	target	assay	conditions	remaining binding
c1cncc(-c2cccc(Nc3nccc(NC4CCCCC4)n3)c2)c1	JAK2 JH1	binding	10 µM	0.05%
COc1ccc2c(O[C@@H]3C[C@H]4C(=O)N[C@]5(C(=O)O)CC5/C=C\CCCCC[C@H](NC(=O)OC5CCCC5)C(=O)N4C3)cc(-c3csc(NC(=O)C(C)C)n3)nc2c1C (stereo partly drawn)	JAK2 JH1	cell-free assay	1 µM	64%
CC1CCCN1c1nccc(-c2cnn3ncccc23)n1 (stereo not drawn)	JAK2 JH1	cell-free assay	1 µM	98%
O=C(NCCCN1CCOCC1)c1ccc(Nc2ncc(Cl)c(-c3ccc(Cl)s3)n2)cc1	JAK2 JH1	binding	1 µM	2.9%
CNC(=O)Nc1ccc2c(c1)[C@@]1(CC2)OC(=O)N(CC(=O)N(Cc2ccc(F)cc2)[C@@H](C)C(F)(F)F)C1=O	JAK2 JH1	cell-free assay	1 µM	100%
CCN1CCN(Cc2ccc(C(=O)Nc3ccc(C)c(Oc4ccc5c(c4)CC(=O)N5)c3)cc2C(F)(F)F)CC1	JAK2 JH1	binding	1 µM	91%
Nc1ncc2c(n1)-c1c([nH]c3ccc(C#CC4CC4)cc13)CCCC2	JAK2 JH1	binding	1 µM	80%
CC(C)(C)c1ccc(-c2nc(CBr)nn2-c2cccc(O)c2)cc1	JAK2	cell-free assay	10 µM	67%
O=C(c1ccc(Nc2nccc(-c3cc4ccccc4s3)n2)cc1)N1CCC(N2CCCC2)CC1	JAK2 JH1	binding	1 µM	0.1%
COc1ccc2cc(OCC3(C(=O)O)CN(C(=O)c4ccc(F)cc4)C3)ccc2c1	JAK2 JH1	cell-free assay	1 µM	89%
O=C(NCCCN1CCOCC1)c1ccc(Nc2nccc(-c3cc4ccccc4s3)n2)cc1	JAK2 JH1	binding	1 µM	0.4%
CN(CCCC(F)(F)F)c1nccc(-c2cnn3ncccc23)n1	JAK2 JH1	cell-free assay	1 µM	94%
O=C(Nc1c[nH]nc1C(=O)NC1CCNCC1)c1cc(F)cc(F)c1	JAK2 JH1	binding	1 µM	100%
COc1cnc(Nc2cccc(S(N)(=O)=O)c2)nc1N1CCN(c2ccccc2)CC1	JAK2 JH1	binding	1 µM	14%
C[C@H](c1cccc(C#N)c1)n1cc(Cl)cc(C(N)=O)c1=N	JAK2 JH1	cell-free assay	1 µM	100%
C[C@@H]1CN(c2ccc3ncc(-c4ccc5[nH]nc(C6CC6)c5c4)n3n2)C[C@H](C)O1	JAK2	binding	50 nM	100%
CN(C)c1nccc(-c2cnc3ncccn23)n1	JAK2 JH1	cell-free assay	1 µM	80%
CN(C)C(=O)Cn1cc(-c2nc([C@@](C)(c3ccc(-c4cnc(N)nc4)cc3)C3CC3)no2)cn1	JAK2 JH1	cell-free assay	1 µM	73%
